A selection: hits, their analogues and other compounds. The true share with any hit is near 3.1%.
hERG protect: shields human hERG channel from block by proarrhythmic agents; CHO-hERG, FluxOR thallium flux, dofetilide IC70 present; activation (rescue from dofetilide block), less the hit threshold, % at 10 µM; 310,000 compounds, 0.51% hits; AID 1511;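 active = activation above the mean of controls blocked by dofetilide plus 5 SD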;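 also: thallium influx through hERG after potassium depolarization seen as dye fluorescence rise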
KCNQ1 pot: potentiates or activates the human KCNQ1 potassium channel; B-score at 10 µM; P51787; 310,000 compounds, 0.35% hits; CHO-K1 KCNQ1, thallium flux FluxOR fluorescence; stronger effect = higher value; AID 2648;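 active = fluorescence ratio B-score, a plate-corrected score, at least three library SD, with initial intensity B-score within 5 SD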
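assay system = CHO-K1 cells stably expressing KCNQ1 | medium = assay buffer, equal DMSO in all wells | timing = 37 °C overnight plating, 90-min dark dye load, 20-min compound pretreatment | measured by = kinetic FluxOR thallium fluorescence, 10-s 1-Hz baseline, 110-s post-stimulus read | measure = fluorescence change relative to baseline, converted to B score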
KCNK3 inh: human KCNK3 channel inhibition, primary screen. O14649. 340,000 compounds, 0.84% hits. B-score at 10 µM. CHO-KCNK3 thallium flux, FluxOR fluorescence; stronger effect = lower value;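 active = B-score under library mean minus 4 SD, starting fluorescence ratio at most library mean plus 5 SD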;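 also: more negative B-score means stronger inhibition of thallium flux through KCNK3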
Target sequence (O14649 whole entry, looked up): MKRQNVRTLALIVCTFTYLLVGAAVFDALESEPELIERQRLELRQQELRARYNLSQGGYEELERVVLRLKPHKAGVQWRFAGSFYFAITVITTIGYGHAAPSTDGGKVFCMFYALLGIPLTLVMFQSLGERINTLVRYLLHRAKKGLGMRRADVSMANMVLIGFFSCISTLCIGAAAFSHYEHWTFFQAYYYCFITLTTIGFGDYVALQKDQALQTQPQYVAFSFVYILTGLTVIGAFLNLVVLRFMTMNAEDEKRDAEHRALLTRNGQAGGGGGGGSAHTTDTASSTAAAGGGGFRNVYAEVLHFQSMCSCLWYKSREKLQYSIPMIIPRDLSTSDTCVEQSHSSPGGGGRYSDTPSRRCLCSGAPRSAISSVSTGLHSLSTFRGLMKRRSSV
KCNK9 inh: human KCNK9 channel inhibition; HEK293 KCNK9, FluxOR thallium flux fluorescence; stronger effect = lower value; B-score at 10 µM; 310,000 compounds, 1.2% hits;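 active = ratio B-score over 3 SD below the library mean, with starting fluorescence within 5 SD of its mean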;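 also: negative B-score means less thallium flux so channel inhibition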
KCNQ1 block: inhibitors of human KCNQ1 potassium channel; CHO-K1 KCNQ1, FluxOR thallium flux fluorescence; stronger effect = higher value; AID 2642; P51787; B-score at 10 µM; 310,000 compounds, 1.3% hits;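 active = compounds whose thallium flux B-score, printed positive for inhibition, exceeds three library SD while starting fluorescence stays within three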;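 also: channel opened by potassium depolarization with thallium stimulus after 20 min compound exposure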
* = called active by the depositor; i = inactive; x = no result shown.

SMILES	hERG protect	KCNQ1 pot	KCNK3 inh	KCNK9 inh	KCNQ1 block
COC(=O)c1sccc1NC(=O)c1cc2c(s1)CCCC2	-8.7	i	i	-6.73*	i
Cc1cc(C)n(-c2ccc(C(=O)Nc3cccc([N+](=O)[O-])c3)cc2)n1	-11.7	i	i	i	9*
O=[N+]([O-])c1ccc(CN2CCOCCOCCN(Cc3ccc([N+](=O)[O-])cc3)CCOCC2)cc1	-24.7	i	i	-7.21*	i
CCn1c(=S)[nH]c2sc3c(c2c1=O)CCCC3	16.0*	35*	i	i	i
O=C1c2ccccc2C(Nc2ccc(S(=O)(=O)N3CCCCCC3)cc2)N1c1ccccn1 (stereo not drawn)	-3.7	i	i	i	i
COc1ccccc1CN1CC(C(=O)NCc2cc(F)cc(C(F)(F)F)c2)CCC1=O (stereo not drawn)	-6.9	i	i	i	i
CCOC(=O)c1sc(NC(=S)NC(=O)c2ccccc2)nc1C	24.4*	23*	i	i	i
COCCCNC(=O)CCc1c(C)c2cc3c(C)coc3cc2oc1=O	-4.1	i	i	i	i
OC(CNCc1ccc(Cl)cc1)(c1ccccc1)c1ccc(F)cc1 (stereo not drawn)	-18.4	i	i	-7.58*	i
CCN(C(=O)c1cc2c(=O)n3cccc(C)c3nc2n1CCCOC)C1CCCCC1	-14.4	i	-11.2*	i	i
CC(C)c1nc2c(s1)CCc1onc(-c3cccc([N+](=O)[O-])c3)c1-2	-7.2	i	i	-6.66*	i
COc1ccccc1N(C)S(=O)(=O)c1ccc(C(=O)Nc2nccs2)cc1	x	x	i	x	x
Cc1cc(Cl)ccc1NC(=S)NCCC(c1ccccc1)c1ccccc1	-12.8	i	i	i	11*
C=CCn1c(=S)[nH]c2sc3c(c2c1=O)CCC3	16.1*	i	i	i	i
COC(=O)C1CSC(c2ccc(Cl)cc2)N1C(=O)c1ccccc1 (stereo not drawn)	-15.8	i	i	i	i
Cc1ccsc1/C=N/NC(=O)C(N)=O	4.7*	i	i	i	i
COCCNC(=O)c1cc(-c2ccccc2)nn1CC1CC(c2cccc([N+](=O)[O-])c2)=NO1 (stereo not drawn)	-7.8	i	i	i	i
CC(=O)c1cc2c(cc1NS(=O)(=O)c1ccc3c(c1)OCCO3)OCO2	5.1*	i	i	i	i
CCN(CC)S(=O)(=O)c1cccc(-c2nnc(SCC(=O)c3cc(C)n(C4CC4)c3C)o2)c1	-16.3	i	i	i	i
COc1ccc(S(=O)(=O)N(C)c2ccc(C(=O)NCc3ccco3)cc2)cc1OC	-9.1	i	i	i	i
CC1SC(=S)N(c2ccc(N(C)C)cc2)C1=O (stereo not drawn)	-10.8	i	i	i	i
C=C(C)COc1ccc(-c2nc(N)ncc2Oc2ccccc2OC)c(O)c1	x	x	-9.22*	x	x
CCOc1ccccc1N1CCN(Cc2ccco2)CC1	-4.1	i	i	i	i
CN(C)c1cc(-c2cccc(C(F)(F)F)c2)oc(=O)c1Cl	-5.6	i	i	i	i
Cc1[nH]c2ccccc2c1C(=O)COc1ccccc1F	-11.6	i	i	i	i
SMILES	hERG protect	KCNQ1 pot	KCNK3 inh	KCNK9 inh	KCNQ1 block
CN(CC(=O)NCc1ccco1)CC(=O)Nc1cc(S(C)(=O)=O)ccc1Cl	x	x	i	x	x
Cc1cccc(/C=N/NC(=O)c2cc(Br)ccc2O)n1	0.1	11*	i	i	i
Cc1ccc(C(=O)NCC2CCCO2)cc1[N+](=O)[O-] (stereo not drawn)	4.7*	i	i	i	i
c1ccc(-c2noc(CN3CCN(C(c4ccccc4)c4ccccc4)CC3)n2)cc1	-12.2	i	i	-7.15*	i
O=C(NC1CCCCC1)C(c1ccc2ncccc2c1)N(Cc1ccc2c(c1)OCO2)C(=O)c1cccs1 (stereo not drawn)	-5.7	i	i	i	6*
Cc1ccc(C)c(N(C)S(=O)(=O)c2ccc3c(c2)oc(=O)n3C)c1	-8.2	i	i	i	i
COc1ccc(C)cc1N1CC(C(=O)Nc2ccccc2C(=O)NC2CC2)CC1=O (stereo not drawn)	x	x	i	x	x
Cn1c(=S)[nH]c2scc(-c3cccs3)c2c1=O	57.9*	66*	i	i	i
O=C(CN1CCCN(S(=O)(=O)c2ccc(F)cc2)CC1)Nc1c(Cl)cccc1Cl	-6.4	i	i	i	i
Cc1ccc(S(=O)(=O)N(Cc2ccc([N+](=O)[O-])cc2)C(=O)N2CCN(C)CC2)cc1	-3.8	i	i	i	i
COc1ccc(-c2nc(CN3CCC(c4ccccc4)CC3)c(C)o2)cc1OC	-26.5	i	i	i	i
O=S(=O)(c1cccc(Br)c1)N1CCN(c2ncnc3scc(-c4ccccc4)c23)CC1	x	x	i	x	x
COc1ccc(-n2nc(C(=O)NCC(=O)NCc3ccc(F)cc3)c3ccccc3c2=O)cc1	-3.8	i	i	i	i
O=C(N/N=C/c1ccccc1OC(F)F)C1=COCCO1	0.8	i	i	i	i
Cc1cccc(Nc2nc(N)c([N+](=O)[O-])c(NCc3ccccc3)n2)c1	-8.5	i	i	i	7*
COc1cccc(NC(=O)C(c2ccccc2)N2CCCCC2)c1 (stereo not drawn)	-10.4	i	i	i	i
Cc1ccc2c(c1)-c1cc(C)nn1C(c1ccc3c(c1)OCO3)N2 (stereo not drawn)	-9.9	i	i	-7.58*	i
Cc1ccc(C)c(OCC(=O)Nc2nc3ccc([N+](=O)[O-])cc3s2)c1C	-18.1	i	i	i	6*
CC1CCCCN1C(=O)c1cccc(NC2=C(Cl)C(=O)N(Cc3ccccc3)C2=O)c1 (stereo not drawn)	x	x	-11.2*	x	x
O=C(c1cnn(C(=O)c2ccc(O)cc2)c1)c1ccccc1O	-11.4	i	x	i	6*
COc1ccccc1-c1nnc(Nc2nc3c(OC)cccc3s2)o1	-16.4	i	i	i	i
CCc1nnc(NC(=O)CSc2nc(-c3ccccc3)cc(-c3ccc(OC)cc3)c2C#N)s1	6.4*	i	i	i	i
Cc1onc(-c2ccccc2)c1C(=O)NNC(=S)NC(=O)/C=C/c1ccccc1	-11.3	i	i	i	i

Bioassay records from PubChem.
